Assay results taken from PubChem BioAssay.
Results filed as inconclusive are left out.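 Rule for the calls, unless noted: active = cell viability at or below a set limit in both duplicate runs, the limit being the all-compound median minus 4 SD (cut at about 23% in these data, passing the limit was not always enough); inconclusive = no clear call, values can overlap the other calls; inactive = the rest.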

Tests used:
[1] = S. cerevisiae growth inhibition in permissive medium (OD615), pilot counter-assay for S. cerevisiae lifespan shortening project, permissive growth control (AID 705;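 active = growth inhibition above 25% in both replicates, a cutoff set 3 SD above the mean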); conditions: OD615, 24 h, at 10 µM, hits give high values
Procedure, shortened: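 Material: engineered DeaD yeast; Compound: one dose 10 µM, DMSO 0.25% final; Detection: absorbance (optical density) at 615 nm; Buffer or medium: permissive raffinose/galactose medium; Timing: 24 h exposure, 30 °C.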

[2] = S. cerevisiae growth inhibition in restrictive medium, OD615, pilot screen, restrictive growth control, yeast lifespan reduction project (AID 706;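 active = growth inhibition above a set limit, 3 SD over mean compound inhibition, in both replicates, cut at about 43% in these data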;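 note: modified DeaD lifespan yeast strain shifted to restrictive glucose medium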); conditions: OD615, 48 h, at 10 µM, hits give high values
Procedure, shortened: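 Buffer or medium: restrictive glucose medium (CSMM-D); test system: modified S. cerevisiae; doses: single dose of 10 µM compound final, 0.25% DMSO; schedule: 48 h compound exposure at 30 °C; detection: absorbance (optical density) measured at 615 nm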

[3] = doxorubicin toxicity protection in MRP-1 cells – H69AR cells, CellTiter-Glo, duplicate, MRP-1 activator project, pilot screen (AID 807;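 active = viability increase at or above a cutoff of the median across tested compounds plus 3 SD, cut at about 8.5% in these data, passing the limit was not always enough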;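 note: compound pretreatment 18-22 h then 72 h combined with doxorubicin; 0% = doxorubicin alone and 100% = vehicle without doxorubicin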); conditions: H69AR viability with doxorubicin, CellTiter-Glo luminescence; at 10 µM; hits give high values
[4] = viability of HCT116 without oncogenic beta-catenin – human colon tumor cells, pilot screen (AID 823); conditions: HCT116 beta-catenin knockout viability, CellTiter-Glo, 60 h; at 10 µM; hits give low values;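 note: 0% = wells killed by 20 µM Hyamine and 100% = untreated DMSO cell wells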
[5] = viability of PTEN-null HCT116 cells – cell-based, HCT116 clonal line, CellTiter-Glo, pilot screen (AID 824;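 active = viability at or below 27.92% in each of two runs, the all-compound median minus 4 SD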;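 note: 0% = 20 µM Hyamine control and 100% = vehicle cell control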); conditions: HCT116 PTEN-deleted viability, 60 h, at 10 µM, hits give low values
[6] = RAM pathway blockade in budding yeast – dse1pr::URA3 reporter, 5-FOA selection, pilot screen (AID 869;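 active = inhibition over a set limit, the all-compound mean plus 3 SD, in both replicate runs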;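 note: 0% = DMSO wells with no growth and 100% = 10 µM 1-NA-PP1 with full growth; RAM network block rescues cells from 5-FOA so hits raise OD615 growth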); conditions: S. cerevisiae dse1pr::URA3 5-FOA growth, OD615, 2 d; at 10 µM; hits give high values; strain carries analog-sensitive mutant Cbk1 kinase
[7] = RAM signaling pathway blockade in yeast – S. cerevisiae, Pdr1DBD-CYC8 efflux-inhibited sensitized strain, primary screen (AID 1298;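 active = RAM network inhibition above 8.4% in each of two replicates, 3 SD over the compound average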;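 note: 0% = DMSO untreated cells without growth and 100% = 10 µM 1-NA-PP1 full growth; higher means more yeast growth rescued from 5-FOA killing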); conditions: S. cerevisiae cbk1-as DSE1-URA3 strain, 5-FOA growth OD615, 2 d; at 50 µM; hits give high values

Cc1cc(C)c(S(=O)(=O)N2CCN(CCO)CC2)c(C)c1
inactive: growth inhibition [1] 4.04% | growth inhibition [2] 10.5% | viability increase [3] 0.8% | viability [4] 108% | viability [5] 97.4% | inhibition [6] 1.64% | RAM network inhibition [7] 2.45%

O=C(c1ccc(S(=O)(=O)N2CCCC2)cc1)N1CCCc2ccccc21
inactive: growth inhibition [1] -17.6% | growth inhibition [2] -13.7% | viability increase [3] -4.87% | viability [4] 95.1% | viability [5] 92.4% | inhibition [6] 0.11% | RAM network inhibition [7] 1.2%

CCOc1ccc(NC(=O)CCS(=O)(=O)c2cccc3nsnc23)cc1
inactive: growth inhibition [1] -1.9% | growth inhibition [2] -3.6% | viability increase [3] -3.08% | viability [4] 101% | viability [5] 93.7% | inhibition [6] 1.31% | RAM network inhibition [7] 2.36%

Cn1c(=O)c2cc(S(=O)(=O)NC(C(=O)NCc3cccnc3)c3ccccc3)ccc2n(C)c1=O (configuration not stated)
inactive: growth inhibition [1] -17% | growth inhibition [2] -18.3% | viability increase [3] -1.54% | viability [4] 91.2% | viability [5] 94.2% | inhibition [6] 1.32% | RAM network inhibition [7] 1.81%

Cn1c(C(C#N)C(=O)Cc2cccc3ccccc23)nc2ccccc21 (configuration not stated)
inactive: growth inhibition [1] -3.6% | growth inhibition [2] -5.02% | viability increase [3] -1.14% | viability [4] 81.5% | viability [5] 78.9% | inhibition [6] 2.59% | RAM network inhibition [7] 4.32%

CCC(NC(=O)c1ccccc1NC(=O)c1ccco1)C(=O)O (configuration not stated)
inactive: growth inhibition [1] -0.94% | growth inhibition [2] -12.6% | viability increase [3] -4.34% | viability [4] 109% | viability [5] 95.7% | inhibition [6] 0.27% | RAM network inhibition [7] 0.73%

c1ccc2c(c1)nc1n2CCN1CCNC1CCCCC1
inactive: growth inhibition [1] -11.4% | growth inhibition [2] -11.7% | viability increase [3] -1.96% | viability [4] 94.2% | viability [5] 98.6% | inhibition [6] 0.065% | RAM network inhibition [7] 1.2%

CC1Oc2ccccc2C=C1C1/C(=C(/O)c2ccccc2)C(=O)C(=O)N1CCCN(C)C (configuration not stated)
inactive: growth inhibition [1] -3.27% | growth inhibition [2] 2.81% | viability increase [3] -2.78% | viability [4] 95.6% | viability [5] 97% | inhibition [6] -0.25% | RAM network inhibition [7] 0.77%

COc1ccc(N2CCN(c3nc4c(c(=O)[nH]c(=O)n4C)n3Cc3ccccc3Cl)CC2)cc1
inactive: growth inhibition [1] 4.9% | growth inhibition [2] -2.96% | viability increase [3] -2.71% | viability [4] 84.6% | viability [5] 75.3% | inhibition [6] 2.07% | RAM network inhibition [7] -1.3%

C=CCn1c(N(C)C)nc2c1c(=O)[nH]c(=O)n2C
inactive: growth inhibition [1] -8.42% | growth inhibition [2] -12.5% | viability increase [3] 1.25% | viability [4] 109% | viability [5] 100% | inhibition [6] 2.38% | RAM network inhibition [7] 4.26%

CC(C)CC1(C(=O)O)NC(c2ccccc2O)C2C(=O)N(C(C)C)C(=O)C21 (configuration not stated)
inactive: growth inhibition [1] 3.45% | growth inhibition [2] 3.48% | viability increase [3] -0.07% | viability [4] 102% | viability [5] 99.3% | inhibition [6] 1.27% | RAM network inhibition [7] 3.59%

COc1cccc(C(=O)Nc2nnc(-c3ccc(F)cc3)o2)c1
inactive: growth inhibition [1] -12.2% | growth inhibition [2] -0.875% | viability increase [3] -3.38% | viability [4] 29% | viability [5] 32% | inhibition [6] 0.4% | RAM network inhibition [7] 0.21%

Cc1ccc(C(=O)NCc2ccc3c(c2)OCO3)cc1N1CCCC1=O
inactive: growth inhibition [1] 5.69% | growth inhibition [2] 4.36% | viability increase [3] -1.36% | viability [4] 91.7% | viability [5] 98.2% | inhibition [6] 0.635% | RAM network inhibition [7] 4.17%

COc1ccc(N2C(=O)CCC(C(=O)NCc3ccccn3)C2c2ccc(OC)c(OC)c2)cc1 (configuration not stated)
inactive: growth inhibition [1] -3.9% | growth inhibition [2] 6.09% | viability increase [3] -1.53% | viability [4] 98.3% | viability [5] 100% | inhibition [6] 1.01% | RAM network inhibition [7] -0.31%

CC1(C)Nc2ccccc2N(CCC(=O)N2CCOCC2)C1=O
inactive: growth inhibition [1] -13.2% | growth inhibition [2] 0.485% | viability increase [3] -0.6% | viability [4] 92.9% | viability [5] 96.4% | inhibition [6] 0.905% | RAM network inhibition [7] 2.81%

COc1ccc(OC)c2sc(NC(=O)c3ccc(Br)s3)nc12
inactive: growth inhibition [1] -1.73% | growth inhibition [2] -13% | viability increase [3] -3.64% | viability [4] 85.1% | viability [5] 59.5% | inhibition [6] 2.71% | RAM network inhibition [7] 2.69%

O=C1CCc2cc(S(=O)(=O)NC(Cc3ccccc3)C(=O)NC3CCCC3)ccc2N1 (configuration not stated)
inactive: growth inhibition [1] -11.3% | growth inhibition [2] -9.16% | viability increase [3] -0.35% | viability [4] 96.8% | viability [5] 98.8% | inhibition [6] 1.86% | RAM network inhibition [7] 0.41%

COc1ccc(C2C(C(=O)NCCN(C)C)c3cc(OC)c(OC)cc3C(=O)N2C)cc1OC (configuration not stated)
inactive: growth inhibition [1] -3.47% | growth inhibition [2] -1.52% | viability increase [3] -1.38% | viability [4] 101% | viability [5] 104% | inhibition [6] 1.56% | RAM network inhibition [7] 3.25%

Cc1cc(C)cc(N(CC(=O)N2CCN(c3ccccc3)CC2)S(=O)(=O)c2c(C)noc2C)c1
inactive: growth inhibition [1] -14.4% | growth inhibition [2] -10.2% | viability increase [3] -3.46% | viability [4] 62.6% | viability [5] 67.5% | inhibition [6] 0.57% | RAM network inhibition [7] 6.09%

CCn1cc(S(=O)(=O)CC(=O)Nc2cc(C)ccc2C)c2ccccc21
inactive: growth inhibition [1] -10.1% | growth inhibition [2] -1.18% | viability increase [3] -0.93% | viability [4] 105% | viability [5] 82.5% | inhibition [6] 2.07% | RAM network inhibition [7] 3.99%

CC(C)Cc1nnc(NC(=O)CCN2C(=O)c3ccccc3C2=O)s1
inactive: growth inhibition [1] 5.23% | growth inhibition [2] 16% | viability increase [3] 0.42% | viability [4] 106% | viability [5] 98.4% | inhibition [6] 1.21% | RAM network inhibition [7] 9.47%

Cc1cc(C)c2c(n1)SCC(=O)N2CC(=O)NCCC1=CCCCC1
inactive: growth inhibition [1] -0.205% | growth inhibition [2] 4.58% | viability increase [3] -0.04% | viability [4] 103% | viability [5] 92.9% | inhibition [6] 0.52% | RAM network inhibition [7] 2.59%

CC1CN(c2cc(=O)n(Cc3ccc(F)cc3)c(=O)[nH]2)CC(C)O1 (configuration not stated)
inactive: growth inhibition [1] 5.64% | growth inhibition [2] -6.42% | viability increase [3] 0.06% | viability [4] 99.4% | viability [5] 105% | inhibition [6] 1.31% | RAM network inhibition [7] -0.24%

Cc1ccc(-c2nc(CS(=O)CC(=O)NCc3ccccc3)c(C)o2)cc1 (configuration not stated)
inactive: growth inhibition [1] 2.69% | growth inhibition [2] -1.83% | viability increase [3] -2.84% | viability [4] 98.2% | viability [5] 89.5% | inhibition [6] 0.175% | RAM network inhibition [7] 6.78%

CC(C)CC(NS(=O)(=O)c1ccc2c(c1)oc(=O)n2C)C(=O)NCc1cccnc1 (configuration not stated)
inactive: growth inhibition [1] -0.43% | growth inhibition [2] 15.8% | viability increase [3] -0.08% | viability [4] 112% | viability [5] 98.9% | inhibition [6] 1.82% | RAM network inhibition [7] 0.99%

CCSc1nnc(NC(=O)c2cccc(OCc3c(C)noc3C)c2)s1
inactive: growth inhibition [1] 1.08% | growth inhibition [2] 21.9% | viability increase [3] 0.55% | viability [4] 98.2% | viability [5] 92.6% | inhibition [6] 2.79% | RAM network inhibition [7] 4.07%

Cc1ccc2nc(NC(=O)C3CCN(S(=O)(=O)c4ccc5c(c4)oc(=O)n5C)CC3)sc2c1
inactive: growth inhibition [1] -5.8% | growth inhibition [2] -24.5% | viability increase [3] 1.75% | viability [4] 82.2% | viability [5] 88.9% | inhibition [6] 1.54% | RAM network inhibition [7] 9.3%

COc1cccc(CNC(=O)Cn2cc3c(n2)CCCC3)c1
inactive: growth inhibition [1] -7.1% | growth inhibition [2] 4.65% | viability increase [3] 0.16% | viability [4] 100% | viability [5] 93.2% | inhibition [6] 1.44% | RAM network inhibition [7] 3.05%

O=C(c1cc(-c2ccc(Cl)c(Cl)c2)on1)N1CCCC1
inactive: growth inhibition [1] -5.55% | growth inhibition [2] 0.315% | viability increase [3] 4.2% | viability [4] 111% | viability [5] 102% | inhibition [6] 1.99% | RAM network inhibition [7] 1.27%

COCCN1C(=O)c2oc3ccccc3c(=O)c2C1c1cccc(O)c1 (configuration not stated)
inactive: growth inhibition [1] -7% | growth inhibition [2] -8.97% | viability increase [3] -0.6% | viability [4] 107% | viability [5] 94.3% | inhibition [6] 1.1% | RAM network inhibition [7] 2.85%

COc1ccc(NC2c3ccccc3C(=O)N2c2cccnc2)cc1Cl (configuration not stated)
inactive: growth inhibition [1] 4.54% | growth inhibition [2] 2.02% | viability increase [3] -2.35% | viability [4] 89.5% | viability [5] 80.4% | inhibition [6] 2.27% | RAM network inhibition [7] 0.67%

CCCn1c(C(O)c2ccc(OCC)cc2)nc2ccccc21 (configuration not stated)
inactive: growth inhibition [1] -8.12% | growth inhibition [2] -1.57% | viability increase [3] -3.93% | viability [4] 94.9% | viability [5] 82.3% | inhibition [6] 1.36% | RAM network inhibition [7] -1.01%

COc1ccc(CCN2CC34C=CC(O3)C(C(=O)NCc3ccccc3)C4C2=O)cc1OC (configuration not stated)
inactive: growth inhibition [1] -2.83% | growth inhibition [2] -11.6% | viability increase [3] -1.24% | viability [4] 95.2% | viability [5] 93.9% | inhibition [6] 0.89% | RAM network inhibition [7] 9.27%

CCOc1ccc(-c2nc(CSc3nncs3)cs2)cc1OC
inactive: growth inhibition [1] 4.37% | growth inhibition [2] 16.2% | viability increase [3] -3.61% | viability [4] 84.1% | viability [5] 82% | inhibition [6] 0.655% | RAM network inhibition [7] 5.42%

O=C(Nc1ccc2c(c1)OCO2)C1CCCN1C(=O)OCc1ccccc1 (configuration not stated)
inactive: growth inhibition [1] -17.8% | growth inhibition [2] -4.2% | viability increase [3] -1.45% | viability [4] 94.4% | viability [5] 93.6% | inhibition [6] 1.32% | RAM network inhibition [7] 4.12%

CC1(C)CC(=O)c2c(Cc3ccccc3)n[nH]c2C1
inactive: growth inhibition [1] 0.375% | growth inhibition [2] -8.27% | viability increase [3] -1.7% | viability [4] 98.3% | viability [5] 90.5% | inhibition [6] 2.2% | RAM network inhibition [7] -0.11%
